Assay results as given in ChEMBL document CHEMBL3414477, “Synthesis, biological investigation and molecular docking study of N-malonyl-1,2-dihydroisoquinoline derivatives as brain specific and shelf-stable MAO inhibitors” (Eur J Med Chem, 2015).
One block for each compound: values may come before it.

Legend:
[1] = Shelf-life stability of the compound in phosphate buffer at pH 5.8 assessed as apparent pseudo first order rate constant of disappearance by reverse-phase HPLC analysis; assay type: physicochemical
Summary of the method: (§1)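 1 mL of freshly prepared 2 × 10^-4 M methanolic solution (stock) was added to 5 mL of 0.2 M phosphate buffer, pH 5.8 or 7.4, at about 37 °C. Tubes were kept in the dark for 3 days and sampled at 5, 180, 1880 and 2440 min for reverse-phase HPLC. The rate constant came from linear regression of ln peak area against time, and t1/2 was derived from it.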

[2] = Shelf-life stability of the compound in phosphate buffer at pH 7.4 assessed as apparent pseudo first order rate constant of disappearance by reverse-phase HPLC analysis; assay type: physicochemical; summary of the method: as §1
Brain [3] = assay: Stability of the compound in 20% rabbit brain homogenate assessed as apparent pseudo first order rate constant of disappearance by reverse-phase HPLC analysis; assay type: ADME, tissue-based, Oryctolagus cuniculus
Summary of the method: (§2)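 Rabbit brains were homogenized in 4 volumes of ice-cold isotonic 0.2 M phosphate buffer, pH 7.4, giving a 20% homogenate that was equilibrated at 37 °C. Methanolic compound solution (2 × 10^-4 M stock) was added and the mix held at 37 °C. Samples were taken at 5, 60, 120, 180 and 240 min, quenched in ice-cold methanol, frozen, centrifuged and run on HPLC. The pseudo first order rate came from ln peak area versus time (n = 5), and t1/2 was derived.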

Blood = assay: Drug metabolism in Sprague-Dawley rat blood assessed as 2-(isoquinolinium-2-yl)-3-oxo-3-(phenethylamino)propanoate measured during first 15 mins at 20 mg/kg, iv; assay type: ADME, organism-based; set-up: dose 20 mg/kg, route intravenous; settings: in vivo, 0.25 h
Summary of the method: (§3)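 Female Sprague Dawley rats (65–70 g, 3 per group) were anesthetized with urethane and given 20 mg/kg in DMSO (25 mg/mL) via the external jugular vein. At 5, 15, 30, 45, 60 and 75 min, eyeball blood was taken into acetonitrile. Brains were removed, washed, homogenized in water plus 5% DMSO/acetonitrile and centrifuged at 4000 rpm for 10 min. Supernatants were analysed by HPLC, with DMSO-injected controls.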

[4] = Chemical stability of the compound in 10% methanolic silver nitrate assessed as apparent pseudo first order rate constant of disappearance by reverse-phase HPLC analysis; assay type: physicochemical
Summary of the method: (§4)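 Reagents were 10% methanolic silver nitrate or 30% aqueous hydrogen peroxide. The compound and its metabolites were measured by a validated reverse-phase HPLC method. Pseudo first order disappearance was fitted by linear regression of ln peak area against time, and t1/2 was derived from the rate constant.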

[5] = Stability of the compound in 20% rabbit brain homogenate assessed as half life by reverse-phase HPLC analysis; assay type: ADME, tissue-based, Oryctolagus cuniculus; summary of the method: as §2
Brain [6] = assay: Drug metabolism in Sprague-Dawley rat brain assessed as 2-(isoquinolinium-2-yl)-3-oxo-3-(phenethylamino)propanoate at 20 mg/kg, iv; assay type: ADME, organism-based; set-up: dose 20 mg/kg, route intravenous; settings: in vivo; summary of the method: as §3
[7] = Shelf-life stability of the compound in phosphate buffer at pH 7.4 assessed as half life by reverse-phase HPLC analysis; assay type: physicochemical; summary of the method: as §1
[8] = Shelf-life stability of the compound in phosphate buffer at pH 5.8 assessed as half life by reverse-phase HPLC analysis; assay type: physicochemical; summary of the method: as §1
Brain [9] = assay: Drug metabolism in Sprague-Dawley rat brain assessed as 2-(isoquinolin-2(1H)-yl)-3-oxo-3-(phenethylamino)propanoate at 20 mg/kg, iv; assay type: ADME, organism-based; set-up: dose 20 mg/kg, route intravenous; settings: in vivo; summary of the method: as §3
[10] = Chemical stability of the compound in 30% aqueous hydrogen peroxide assessed as apparent pseudo first order rate constant of disappearance by reverse-phase HPLC analysis; assay type: physicochemical; settings: buffer; summary of the method: as §4
Brain [11] = assay: Drug distribution in Sprague-Dawley rat brain measured per gram at 20 mg/kg, iv; assay type: ADME, organism-based; set-up: dose 20 mg/kg, route intravenous; settings: in vivo; summary of the method: as §3
[12] = Chemical stability of the compound in 10% methanolic silver nitrate assessed as half life by reverse-phase HPLC analysis; assay type: physicochemical; summary of the method: as §4
[13] = Stability of the compound in 80% mouse plasma assessed as half life by reverse-phase HPLC analysis; assay type: ADME, cell-free
Summary of the method: (§5)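 Heparinized mouse blood was spun at 4000 rpm for 20 min, and the plasma was diluted to 80% with 0.2 M phosphate buffer, pH 7.4, then prewarmed at 37 °C. Methanolic compound solution (2 × 10^-4 M stock) was added and the mix held at 37 °C. Samples were taken at 5–240 min, quenched in ice-cold methanol, frozen, centrifuged and run on HPLC. Rate came from ln peak area versus time (n = 5), and t1/2 was derived.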

[14] = Chemical stability of the compound in 30% aqueous hydrogen peroxide assessed as half life by reverse-phase HPLC analysis; assay type: physicochemical; summary of the method: as §4
Plasma = assay: Stability of the compound in 80% mouse plasma assessed as apparent pseudo first order rate constant of disappearance by reverse-phase HPLC analysis; assay type: ADME, cell-free; summary of the method: as §5
[15] = target: T1, Amine oxidase [flavin-containing] A (Bos taurus, UniProt P21398); assay: Inhibition of bovine brain mitochondria MAO-A by spectrofluorimetry
T1 sequence (P21398 whole entry): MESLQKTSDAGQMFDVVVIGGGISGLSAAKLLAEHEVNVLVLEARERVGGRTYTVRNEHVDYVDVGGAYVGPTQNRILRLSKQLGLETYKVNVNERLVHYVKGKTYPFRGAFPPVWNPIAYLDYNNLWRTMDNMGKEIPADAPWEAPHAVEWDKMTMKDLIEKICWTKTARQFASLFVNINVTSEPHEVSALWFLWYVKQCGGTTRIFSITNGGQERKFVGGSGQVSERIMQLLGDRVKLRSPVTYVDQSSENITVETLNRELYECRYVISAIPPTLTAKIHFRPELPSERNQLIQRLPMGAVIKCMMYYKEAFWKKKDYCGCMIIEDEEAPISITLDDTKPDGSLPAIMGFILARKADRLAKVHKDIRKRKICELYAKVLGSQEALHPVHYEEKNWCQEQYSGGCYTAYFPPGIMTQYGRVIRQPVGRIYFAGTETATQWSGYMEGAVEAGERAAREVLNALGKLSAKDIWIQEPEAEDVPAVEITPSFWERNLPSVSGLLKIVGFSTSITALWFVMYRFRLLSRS

[16] = target: T2, Amine oxidase [flavin-containing] B (Bos taurus, UniProt P56560); assay: Inhibition of bovine brain mitochondria MAO-B by spectrofluorimetry
T2 sequence (P56560 whole entry): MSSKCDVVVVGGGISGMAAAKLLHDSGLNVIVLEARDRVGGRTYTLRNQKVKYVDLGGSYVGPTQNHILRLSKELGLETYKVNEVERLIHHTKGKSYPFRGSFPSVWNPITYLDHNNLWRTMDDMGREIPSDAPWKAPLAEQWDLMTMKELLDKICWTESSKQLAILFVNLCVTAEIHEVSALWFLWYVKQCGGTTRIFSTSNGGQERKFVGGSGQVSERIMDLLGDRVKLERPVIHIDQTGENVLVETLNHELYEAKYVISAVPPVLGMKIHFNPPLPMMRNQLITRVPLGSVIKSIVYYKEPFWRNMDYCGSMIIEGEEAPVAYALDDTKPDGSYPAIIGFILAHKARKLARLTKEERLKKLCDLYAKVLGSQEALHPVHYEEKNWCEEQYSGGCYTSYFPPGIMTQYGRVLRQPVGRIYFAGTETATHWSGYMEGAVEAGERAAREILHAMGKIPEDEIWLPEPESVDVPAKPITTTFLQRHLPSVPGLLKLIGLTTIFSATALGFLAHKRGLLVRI

Bos taurus = species on record: Bos taurus; assay: Selectivity index, ratio of IC50 for bovine brain mitochondria MAO-B to IC50 for bovine brain mitochondria MAO-A
Summary of the method: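 Bovine brain mitochondria (6 mg/mL suspension) in 0.25 M phosphate buffer, pH 7.4, were used with 0.1 mM clorgyline or L-deprenyl to isolate MAO-A or MAO-B. Compounds at five concentrations in propylene glycol were preincubated for 20 min, then 2.5 mM kynuramine was added for 60 min at 37 °C. The reaction was stopped with perchloric acid, made alkaline with NaOH and read fluorimetrically in duplicate. IC50 was reported, and SI = MAO-B IC50 / MAO-A IC50.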

SMILES: CCOC(=O)C(C(=O)N/N=C/c1ccc(Cl)cc1)[n+]1ccc2ccccc2c1 (stereo unspecified)
IC50 [15]: 0.066 µM | IC50 [16]: 360 µM | Selectivity Index (Bos taurus): 5400

SMILES: CCOC(=O)C(C(=O)NCCc1ccccc1)[n+]1ccc2ccccc2c1 (stereo unspecified)
IC50 [15]: 0.0062 µM | IC50 [16]: 77 µM | Selectivity Index (Bos taurus): 12400

SMILES: N/N=C/c1ccc(Cl)cc1
IC50 [15]: 0.0039 µM | IC50 [16]: 7400 µM | Selectivity Index (Bos taurus): 1.89e+06

Further lines, results first:

K [1]: 0.000561 min⁻¹ | K [2]: 0.00114 min⁻¹ | K (Brain [3]): 3.82 ×10⁻³ /min | Drug metabolism (Blood): metabolite_detected | K [4]: 0.0217 min⁻¹ | half-life [5]: 3.02 h | Drug metabolism (Brain [6]): metabolite_detected | half-life [7]: 10.1 h | half-life [8]: 20.6 h | Drug metabolism (Brain [9]): metabolite_detected | K [10]: 0.0181 min⁻¹ | Drug uptake (Brain [11]): 145.1 µg/g | half-life [12]: 0.532 h | half-life [13]: 1.7 h | half-life [14]: 0.637 h | K (Plasma): 6.81 ×10⁻³ /min
SMILES: CCOC(=O)C(C(=O)NCCc1ccccc1)N1C=Cc2ccccc2C1 (stereo unspecified)

IC50 [15]: 0.0038 µM | IC50 [16]: 7400 µM | Selectivity Index (Bos taurus): 1.94e+06
SMILES: CCOC(=O)C(C(=O)N/N=C/c1ccc([N+](=O)[O-])cc1)[n+]1ccc2ccccc2c1 (stereo unspecified)

IC50 [15]: 0.049 µM | IC50 [16]: 380 µM | Selectivity Index (Bos taurus): 9500
SMILES: N/N=C/c1ccc([N+](=O)[O-])cc1
